Experimental data as given in ChEMBL document CHEMBL5096226, “Structure-Activity Relationship Study of Momordica Saponin II Derivatives as Vaccine Adjuvants” (J Med Chem, 2022).
The source made the active and inactive calls.

Tests used:
Format in all cases: functional, organism-based
Mus musculus [1] = test: Immuno-adjuvant activity in BALB/c mouse assessed as increase in anti-OVA IgG2a antibody in serum at 50 ug, sc administered on day 0, 14 and 28 and measured at 2 weeks in presence of chicken egg ovalbumin by ELISA; conditions: dose 50.0 µg, time 6.0 weeks, in the assay text read “measured at 6 weeks” for “measured at 2 weeks”
In short: (§1)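 Female BALB/c mice (8–10 wk, six per group) immunized s.c. with OVA 20 μg ± adjuvant on days 0, 14, 28. Tail-vein serum taken before each dose and 2 wk after the last. ELISA on OVA-coated (0.1 μg/mL) plates in borate saline pH 8.2. Twofold serum dilutions in duplicate, overnight at 4 °C. HRP anti-mouse IgG/subclass applied 4 h, OPD substrate, read at 490 nm. Concentrations from reference-serum standard curves (4-parameter fit).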

Mus musculus [2] = test: Immuno-adjuvant activity in BALB/c mouse assessed as increase in anti-OVA Ig2a antibody in serum at 50 ug, sc administered on day 0, 14 and 28 and measured at 4 weeks in presence of chicken egg ovalbumin by ELISA; conditions: dose 50.0 µg, time 6.0 weeks, in the assay text read “measured at 6 weeks” for “measured at 4 weeks”; in short: as §1
Mus musculus [3] = test: Immuno-adjuvant activity in BALB/c mouse assessed as increase in anti-OVA IgG antibody in serum at 50 ug, sc administered on day 0, 14 and 28 and measured at 4 and 6 weeks in presence of chicken egg ovalbumin by ELISA; conditions: dose 50.0 µg, time 4-6 weeks; in short: as §1
Mus musculus [4] = test: Immuno-adjuvant activity in BALB/c mouse assessed as increase in intracellular level of INFgamma in spleen CD4+ cells at 50 ug, sc administered on day 0, 14 and 28 and measured at week 6 post immunization by flow cytometry analysis; conditions: dose 50.0 µg, time 6.0 weeks
In short: (§2)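 Female BALB/c mice (8–10 wk, six per group) given OVA 20 μg s.c. with adjuvant on days 0, 14, 28; spleens taken at week 6. Splenocytes stained with viability dye, Fc-blocked, surface-stained 30 min. For intracellular cytokines, cells stimulated 5 h with leukocyte activation cocktail plus GolgiPlug, then fixed/permeabilized. IL-21 detected with IL-21R Fc chimera. All steps at 4 °C. Read as MFI, mean ± SEM.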

Mus musculus [5] = test: Immuno-adjuvant activity in BALB/c mouse Splenocyte assessed as increase in CD4+ surface expression of PD-1 at 50 ug, sc administered on day 0, 14 and 28 and measured at week 6 post immunization by flow cytometry analysis; conditions: dose 50.0 µg, time 6.0 weeks; in short: as §2
Mus musculus [6] = test: Immuno-adjuvant activity in BALB/c mouse assessed as increase in intracellular level of INFgamma in spleen CD8+ cells at 50 ug, sc administered on day 0, 14 and 28 and measured at week 6 post immunization by flow cytometry analysis; conditions: dose 50.0 µg, time 6.0 weeks; in short: as §2
Mus musculus [7] = test: Immuno-adjuvant activity in BALB/c mouse assessed as increase in CD19+ B cells in spleen at 50 ug, sc administered on day 0, 14 and 28 and measured at week 6 post immunization by flow cytometry analysis; conditions: dose 50.0 µg, time 6.0 weeks
In short: (§3)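 Female BALB/c mice (8–10 wk, six per group), OVA 20 μg s.c. plus adjuvant on days 0, 14, 28; spleens collected week 6. Single-cell splenocyte suspensions stained and analysed by flow cytometry. TFH gated PD-1+Bcl6+Foxp3−CD4+CD3+, TFR PD-1+Bcl6+Foxp3+CD4+CD3+, dark zone GC B cells CXCR4hiCD86loFas+GL-7+CD19+. Steps at 4 °C. Mean ± SEM; unpaired t tests.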

Mus musculus [8] = test: Immuno-adjuvant activity in BALB/c mouse assessed as increase in ratio of TFH to TFR cells at 50 ug, sc administered on day 0, 14 and 28 and measured at week 6 post immunization by flow cytometry analysis; conditions: dose 50.0 µg, time 6.0 weeks; in short: as §3

Measured: Activity

C[C@@H]1O[C@@H](O[C@H]2[C@H](O)[C@@H](C(=O)NCCCCCCCCCCNC(=O)c3ccccc3)O[C@@H](O[C@H]3CC[C@]4(C)[C@H]5CC=C6[C@@H]7CC(C)(C)CC[C@]7(C(=O)O[C@@H]7O[C@H](C)[C@H](O)[C@H](O)[C@H]7O[C@@H]7O[C@@H](C)[C@H](O[C@@H]8OC[C@@H](O)[C@H](O)[C@H]8O)[C@@H](O[C@@H]8O[C@H](CO)[C@@H](O)[C@H](O[C@@H]9OC[C@@H](O)[C@H](O)[C@H]9O)[C@H]8O)[C@H]7O)[C@H](O)C[C@@]6(C)[C@]5(C)CC[C@H]4[C@]3(C)C=O)[C@@H]2O[C@@H]2O[C@H](CO)[C@H](O)[C@H](O)[C@H]2O)[C@H](O)[C@H](O)[C@H]1O
active: Mus musculus [1]

COc1cc(COC(=O)CCCCCCCCCCNC(=O)[C@H]2O[C@@H](O[C@H]3CC[C@]4(C)[C@H]5CC=C6[C@@H]7CC(C)(C)CC[C@]7(C(=O)O[C@@H]7O[C@H](C)[C@H](O)[C@H](O)[C@H]7O[C@@H]7O[C@@H](C)[C@H](O[C@@H]8OC[C@@H](O)[C@H](O)[C@H]8O)[C@@H](O[C@@H]8O[C@H](CO)[C@@H](O)[C@H](O[C@@H]9OC[C@@H](O)[C@H](O)[C@H]9O)[C@H]8O)[C@H]7O)[C@H](O)C[C@@]6(C)[C@]5(C)CC[C@H]4[C@]3(C)C=O)[C@H](O[C@@H]3O[C@H](CO)[C@H](O)[C@H](O)[C@H]3O)[C@@H](O[C@@H]3O[C@@H](C)[C@H](O)[C@@H](O)[C@H]3O)[C@@H]2O)cc(OC)c1
active: Mus musculus [2]

C[C@@H]1O[C@@H](O[C@H]2[C@H](O)[C@@H](C(=O)NCCCCCCCCCCCOC(=O)c3ccccc3)O[C@@H](O[C@H]3CC[C@]4(C)[C@H]5CC=C6[C@@H]7CC(C)(C)CC[C@]7(C(=O)O[C@@H]7O[C@H](C)[C@H](O)[C@H](O)[C@H]7O[C@@H]7O[C@@H](C)[C@H](O[C@@H]8OC[C@@H](O)[C@H](O)[C@H]8O)[C@@H](O[C@@H]8O[C@H](CO)[C@@H](O)[C@H](O[C@@H]9OC[C@@H](O)[C@H](O)[C@H]9O)[C@H]8O)[C@H]7O)[C@H](O)C[C@@]6(C)[C@]5(C)CC[C@H]4[C@]3(C)C=O)[C@@H]2O[C@@H]2O[C@H](CO)[C@H](O)[C@H](O)[C@H]2O)[C@H](O)[C@H](O)[C@H]1O
active: Mus musculus [3] | Mus musculus [1]

COc1cccc(COC(=O)CCCCCCCCCCNC(=O)[C@H]2O[C@@H](O[C@H]3CC[C@]4(C)[C@H]5CC=C6[C@@H]7CC(C)(C)CC[C@]7(C(=O)O[C@@H]7O[C@H](C)[C@H](O)[C@H](O)[C@H]7O[C@@H]7O[C@@H](C)[C@H](O[C@@H]8OC[C@@H](O)[C@H](O)[C@H]8O)[C@@H](O[C@@H]8O[C@H](CO)[C@@H](O)[C@H](O[C@@H]9OC[C@@H](O)[C@H](O)[C@H]9O)[C@H]8O)[C@H]7O)[C@H](O)C[C@@]6(C)[C@]5(C)CC[C@H]4[C@]3(C)C=O)[C@H](O[C@@H]3O[C@H](CO)[C@H](O)[C@H](O)[C@H]3O)[C@@H](O[C@@H]3O[C@@H](C)[C@H](O)[C@@H](O)[C@H]3O)[C@@H]2O)c1
active: Mus musculus [2] | Mus musculus [4] | Mus musculus [5] | Mus musculus [6] | Mus musculus [7]

C[C@@H]1O[C@@H](O[C@H]2[C@H](O)[C@@H](C(=O)NCCCCCCCCCCC(=O)OCc3ccc(F)cc3)O[C@@H](O[C@H]3CC[C@]4(C)[C@H]5CC=C6[C@@H]7CC(C)(C)CC[C@]7(C(=O)O[C@@H]7O[C@H](C)[C@H](O)[C@H](O)[C@H]7O[C@@H]7O[C@@H](C)[C@H](O[C@@H]8OC[C@@H](O)[C@H](O)[C@H]8O)[C@@H](O[C@@H]8O[C@H](CO)[C@@H](O)[C@H](O[C@@H]9OC[C@@H](O)[C@H](O)[C@H]9O)[C@H]8O)[C@H]7O)[C@H](O)C[C@@]6(C)[C@]5(C)CC[C@H]4[C@]3(C)C=O)[C@@H]2O[C@@H]2O[C@H](CO)[C@H](O)[C@H](O)[C@H]2O)[C@H](O)[C@H](O)[C@H]1O
active: Mus musculus [2] | Mus musculus [5] | Mus musculus [6] | Mus musculus [7] | Mus musculus [8]

C[C@@H]1O[C@@H](O[C@H]2[C@H](O)[C@@H](C(=O)NCCCCCCCCCCC(=O)OCc3cccc(Oc4ccccc4)c3)O[C@@H](O[C@H]3CC[C@]4(C)[C@H]5CC=C6[C@@H]7CC(C)(C)CC[C@]7(C(=O)O[C@@H]7O[C@H](C)[C@H](O)[C@H](O)[C@H]7O[C@@H]7O[C@@H](C)[C@H](O[C@@H]8OC[C@@H](O)[C@H](O)[C@H]8O)[C@@H](O[C@@H]8O[C@H](CO)[C@@H](O)[C@H](O[C@@H]9OC[C@@H](O)[C@H](O)[C@H]9O)[C@H]8O)[C@H]7O)[C@H](O)C[C@@]6(C)[C@]5(C)CC[C@H]4[C@]3(C)C=O)[C@@H]2O[C@@H]2O[C@H](CO)[C@H](O)[C@H](O)[C@H]2O)[C@H](O)[C@H](O)[C@H]1O
active: Mus musculus [2] | Mus musculus [5]

C[C@@H]1O[C@@H](O[C@H]2[C@H](O)[C@@H](C(=O)NCCCCCCCCCCCOCc3ccccc3)O[C@@H](O[C@H]3CC[C@]4(C)[C@H]5CC=C6[C@@H]7CC(C)(C)CC[C@]7(C(=O)O[C@@H]7O[C@H](C)[C@H](O)[C@H](O)[C@H]7O[C@@H]7O[C@@H](C)[C@H](O[C@@H]8OC[C@@H](O)[C@H](O)[C@H]8O)[C@@H](O[C@@H]8O[C@H](CO)[C@@H](O)[C@H](O[C@@H]9OC[C@@H](O)[C@H](O)[C@H]9O)[C@H]8O)[C@H]7O)[C@H](O)C[C@@]6(C)[C@]5(C)CC[C@H]4[C@]3(C)C=O)[C@@H]2O[C@@H]2O[C@H](CO)[C@H](O)[C@H](O)[C@H]2O)[C@H](O)[C@H](O)[C@H]1O
active: Mus musculus [3] | Mus musculus [1]

C[C@@H]1O[C@@H](O[C@H]2[C@H](O)[C@@H](C(=O)NCCCCCCCCCCC(=O)OCc3cccc([N+](=O)[O-])c3)O[C@@H](O[C@H]3CC[C@]4(C)[C@H]5CC=C6[C@@H]7CC(C)(C)CC[C@]7(C(=O)O[C@@H]7O[C@H](C)[C@H](O)[C@H](O)[C@H]7O[C@@H]7O[C@@H](C)[C@H](O[C@@H]8OC[C@@H](O)[C@H](O)[C@H]8O)[C@@H](O[C@@H]8O[C@H](CO)[C@@H](O)[C@H](O[C@@H]9OC[C@@H](O)[C@H](O)[C@H]9O)[C@H]8O)[C@H]7O)[C@H](O)C[C@@]6(C)[C@]5(C)CC[C@H]4[C@]3(C)C=O)[C@@H]2O[C@@H]2O[C@H](CO)[C@H](O)[C@H](O)[C@H]2O)[C@H](O)[C@H](O)[C@H]1O
active: Mus musculus [2] | Mus musculus [4] | Mus musculus [5] | Mus musculus [6] | Mus musculus [7] | Mus musculus [8]
